Only a selection was taken, and hits are over-represented in it overall.
Ab BasE inh: blocks the Acinetobacter baumannii siderophore enzyme BasE. inhibition, % (test concentration not listed). purified BasE, fluorescence polarization binding displacement. 0.1% of 84,000 active; in the data active = inhibition above about 25%, passing the limit was not always enough;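 note: 0% = negative plate control signal and 100% = positive plate control signal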
KSHV LANA nucl: inhibitors of KSHV LANA binding to nucleosomes. z-score (concentration not given with the values). FITC-LANA1-23 / chicken nucleosome fluorescence polarization; active compounds read low. 0.3% of 51,000 active. AID 720717;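 active = both repeat wells score below -2 in polarization z-score versus plate sample wells, excluding overly bright wells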
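Test system: purified chicken nucleosomes with FITC-labelled LANA N-terminal peptide (1-23); Input: 240 nM purified chicken nucleosomes (480 nM peptide binding sites), final; Medium: TEN-BT buffer, pH 7.5; Timing: 10–45 min, room temperature; Technique: fluorescence polarization, 480 nm excitation, 535 nm parallel and perpendicular emission; Replication: duplicates.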
Numbers without * were called inactive; nt = no result shown; ! = not active in a repeat.

SMILES | Ab BasE inh | KSHV LANA nucl
Cc1csc(C(C#N)C(=O)CSc2ccc3c(c2)OCCO3)n1 (configuration not stated) | -1 | nt
Cc1cc(O)cc(=O)n1C | 1 | 0.066
CC(C)c1nc2ccc(N)cc2s1 | 3 | 0.51
Cc1nn(-c2ccccc2)c(N2CCCC2)c1/C=N/NC(=O)Cn1ccc(C(F)(F)F)n1 | 2 | nt
COc1ccc(/C=C2/C(=O)N=C(N)N2C)cc1 | -2 | 1.7
O=C(CCN1C(=O)/C(=C\C=C\c2ccco2)SC1=S)Nc1ccc(C(=O)O)c(O)c1 | 33* | -0.23
S=C(Nc1ccc(Cl)cc1)N1CCSC1c1ccc(Br)cc1 (configuration not stated) | 3 | nt
COC(=O)c1sc(SC)c(C#N)c1-c1ccc(Br)s1 | 1 | -0.18
Cc1nc(C)c(C(=O)OC(C)C(=O)Nc2ccc(C(N)=O)cc2)s1 (configuration not stated) | -1 | nt
O=C(Nn1cnc2c(cnn2-c2ccccc2)c1=O)c1ccccc1 | 0 | -2.1*
Cn1c(C(C#N)C(=O)c2cc(-c3cccnc3)nc3ccccc23)nc2ccccc21 (configuration not stated) | -6 | nt
Cc1ccc2c(c1)c1c3c(nccn32)CCC1 | 10 | -3.2*
CCOc1nc2cccnc2n(C(CC)C(=O)Nc2ccccc2CC)c1=O (configuration not stated) | 0 | -0.94
Cc1nn(C)c(Sc2ccc(Cl)cc2)c1C(N)=O | nt | 1.7
Cc1ccc(CCNC(=O)c2ccc3nc(-c4ccco4)c(-c4ccco4)nc3c2)cc1 | 0 | -0.77
CC(C)Oc1ccccc1Nc1ncnc2ccccc12 | -2 | nt
N#Cc1ccc(C2C3=C(CCCC3=O)NC3=C2C(=O)CCC3)cc1 | 0 | 0.11
CCCCNC(=O)NC1C2CC3CC(C2)CC1C3 (configuration not stated) | 26* | 0.8
O=C(CC1SC(=NC2CC2)NC1=O)Nc1ccc(Oc2ccccc2)cc1 (configuration not stated) | 0 | nt
Nc1nonc1C(=O)NN=c1c(=O)c2ccccc2c1=O | 1 | 0.65
N#C/C(=C\c1ccc(-c2cc(C(F)(F)F)ccc2Cl)o1)C(=O)O | 0 | nt
O=C(O)C(c1ccccc1)N1C(=O)/C(=C\c2ccco2)SC1=S (configuration not stated) | 2 | -1.3
N=C1/C(=C\c2cn(CCOc3ccccc3Cl)c3ccccc23)C(=O)N=C2SC=NN12 | -18 | -3.4*
CCOC(=O)c1ccccc1NC(=O)/C(C#N)=C/c1ccc(-c2ccc(Cl)cc2)o1 | 10 | -4.3*
CC(=O)n1cc(/C=N/NC(=O)c2cccc(O)c2)c2ccccc21 | 28* | 0.47
SMILES | Ab BasE inh | KSHV LANA nucl
N#C/C(=C\c1ccc(N2CCCC2)o1)c1ccccc1 | -36 | -5.4*
CCCC(C)C(=O)Nc1ccc(-c2nc3ccccc3o2)cc1 (configuration not stated) | 1 | -2.2*
O=C1/C(=C\C=C\c2ccco2)SC(=S)N1NS(=O)(=O)c1ccccc1 | 40* | -0.52
O=C(O)Cc1nonc1NCn1nnc2ccccc21 | 40* | 0.61
CCN1CC=C2C(C#N)=C(N)C(C#N)(C#N)C(C)C2C1 (configuration not stated) | 6 | -2.5*
CC(C)C(=O)OCC(=O)Nc1ccccc1C(=O)Nc1ccc2c(c1)OCO2 | -1 | nt
Nc1ccc2c(c1)CCC2=O | 2 | 0.82
CC(=O)Nc1ccc2oc(C)nc2c1 | 37* | 1.1
O=S(=O)(NCCSCc1c(F)cccc1Cl)c1cccc2nonc12 | -2 | 0.71
COc1cccc(C(=O)NCCc2cc3ccc(OC)cc3[nH]c2=O)c1 | -6 | 0.27
CC(C)NC(=O)NC1C2CC3CC(C2)CC1C3 (configuration not stated) | -1 | 1.5
N#CC(C(=O)Nc1ccc(Cl)c(Cl)c1)=C1Nc2ccccc2N1 | 1 | 0.55
O=C(CSc1n[nH]c(=O)[nH]c1=O)Nc1ccc(Br)cc1Br | -1 | nt
CN(CC1COc2ccccc2O1)C(=O)NC12CC3CC(CC(C3)C1)C2 (configuration not stated) | 30* | nt
COC(=O)CC1SC(=O)NC1=S (configuration not stated) | 32 | -5.2*
S=c1sc2ccccc2n1CN1CCCCC1 | 5 | -0.6
N#Cc1c2c(c(=O)n3c1[nH]c1ccccc13)CCCC2 | -1 | -0.7
Cc1nc(SCC(=O)NC2CCCC2)[nH]c(=O)c1Cc1ccccc1 | 1 | 1.3
Cc1cc(=O)oc2c1ccc1oc(N=Nc3ccccc3)c(O)c12 | -2 | -0.005
O=C(OCC(=O)N1CCCCC1)c1ccccc1OCCOc1ccccc1 | -3 | nt
CC(Cn1nnc2ccccc21)C(=O)O (configuration not stated) | 4 | nt
O=C1C=CC(=O)c2c(Cl)ccc(Cl)c21 | 80* | -0.036
CC(C)(C)OC(=O)N1CC=C2C(C1)C(c1cccc(F)c1)C(C#N)=C(N)C2(C#N)C#N (configuration not stated) | -12 | 1.8
Cc1cc(NCCNc2ccccc2)c2ccc3ccccc3c2n1 | -13 | nt
Cc1nc2ccn(Cc3cccnc3)c(=O)c2cc1C(=O)NCCCc1ccco1 | 3 | -2.1*
SMILES | Ab BasE inh | KSHV LANA nucl
N#C/C(=C/c1ccc(-c2cc(C(=O)O)ccc2Cl)o1)C(=O)NCCc1c[nH]c2ccccc12 | 31* | -0.032
Cc1csc(=O)n1CCC(=O)OCC(=O)c1ccc2ccccc2c1 | 1 | nt
CCSC1=NC2(CCCCC2)Nc2ccccc21 | 0 | nt
Cc1ccc(CC(C#N)Sc2nccn2C)cc1 (configuration not stated) | -4 | nt
C[n+]1cccc2ccc(O)cc21 | 20 | -6.7*
CC1CCc2cc(F)ccc2N1C(=O)c1ccc(=O)[nH]n1 (configuration not stated) | 0 | -1.4
CCCN1CC=C2C(C#N)=C(N)C(C#N)(C#N)C(c3cccc(OC)c3)C2C1 (configuration not stated) | 11 | -0.46
CC(=O)N(C(C)=O)N1C(=O)c2cccc3c(N4CCOCC4)ccc(c23)C1=O | 17 | nt
C/C(=C\C(=O)c1cccnc1)Nc1ccccc1O | 30* | 0.054
CC(C)N(CC(N)=O)C(=O)c1cc2ccccc2o1 | 1 | nt
Cc1ccccc1NC(=O)NC(C)(C)CC(C)(C)C | 1 | -0.068
N#C/C(=C\C1CC=CCC1)c1nc2ccccc2c(=O)[nH]1 (configuration not stated) | 0 | 0.59
CN1CC=C2C(C#N)=C(N)C(C#N)(C#N)C(CCc3ccccc3)C2C1 (configuration not stated) | 22 | -2.9*
CCOC(=O)Cn1c2[n+](c3ccccc31)CC(O)CS2 (configuration not stated) | 0 | -0.43
CC1CCN(S(=O)(=O)c2ccc3c(c2)CCN3C(=O)Nc2ccccc2)CC1 | 0 | 0.66
CC1CN(S(=O)(=O)c2cccs2)C(C)CN1S(=O)(=O)c1cccs1 (configuration not stated) | -2 | 0.27
O=C(N/N=C1\CCS(=O)(=O)c2ccc(F)cc21)c1ccc(O)cc1 | 55* | nt
C/C(=C/C(=O)C(F)(F)F)N1CCN(S(=O)(=O)c2cccc(Cl)c2)CC1 | 1 | nt
Cc1[nH]c2ccccc2c1C(=O)C(C)OC(=O)c1ccccc1-n1cnnn1 (configuration not stated) | -1 | nt
CC(NC(=O)CSc1nnc2ccccn12)c1ccc2c(c1)OCCO2 (configuration not stated) | -2 | nt
CCc1c(CSC(=N)N)csc1C | -4 | -0.085
C1COCCNCCOCCN1 | -2 | -2.6*
CCCCN(Cc1cc2ccccc2[nH]c1=O)S(=O)(=O)c1ccccc1 | 0 | 0.57
FC(F)(F)c1cnc(NCc2nnc3ccccn23)c(Cl)c1 | 2 | nt
